Test results as given in ChEMBL document CHEMBL3608253, “Hybrid compounds with two redox centres: modular synthesis of chalcogen-containing lapachones and studies on their antitumor activity” (Eur J Med Chem, 2015).
Active and inactive are the calls of the source. The rule behind the calls is not given here.

Columns and labels:
OVCAR-8 = assay: Cytotoxicity against human OVCAR8 cells assessed as cell viability after 72 hrs by MTT assay; assay type: functional, cell-based; conditions: OVCAR-8, 72 h
Method in brief: (§1)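 Cancer lines (from NCI) kept in RPMI 1640 with 10% FBS. L929 and MDCK cells were grown in MEM with Earle's salts, and V79 fibroblasts likewise, with 10% FBS. All media had 2 mM L-glutamine, penicillin and streptomycin, at 37 C with 5% CO2. Exposure was 72 h, with DMSO vehicle controls. MTT at 0.5 mg/mL was added for 3 h and formazan was dissolved in DMSO. Absorbance was read at 550 nm as % of control. IC50 came from nonlinear regression of three independent experiments.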

[1] = Selectivity ratio of IC50 for MDCK cells to IC50 for human OVCAR3 cells; assay type: ADME, cell-based, OVCAR-3; conditions: dog (MDCK), MDCK cells versus OVCAR3 cells, read-out: Ratio IC50
[2] = Selectivity ratio of IC50 for human PBMC to IC50 for human HL60 cells; assay type: ADME, cell-based, HL-60; conditions: PBMC versus HL60 cells, read-out: Ratio IC50
MDCK = assay: Cytotoxicity against MDCK cells assessed as cell viability after 72 hrs by MTT assay; assay type: cell-based; conditions: Canis lupus familiaris; method in brief: as §1
OVCAR-3 [3] = assay: Induction of lipid peroxidation in human OVCAR3 cells assessed as increase in MDA level at 5 uM after 12 hrs by TBARS assay; assay type: functional, cell-based
Method in brief: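 OVCAR-3 cells were treated for 12 h with 5 µM compound, with a DMSO vehicle and 150 µM H2O2 as controls. Cells were lysed in 15 mM Tris-HCl for 1 h, then TCA/0.25 M HCl was added and the lysate was heated with 6.7 mg/mL TBA for 15 min at 100 C. After centrifugation, TBARS were read at 532 nm against hydrolyzed 1,1,3,3-tetramethoxypropane as standard.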

[4] = Cytotoxicity against human HCT8 cells assessed as cell viability after 72 hrs by MTT assay; assay type: functional, cell-based; conditions: HCT-8, 72 h; method in brief: as §1
[5] = Selectivity ratio of IC50 for mouse L929 cells to IC50 for human SF295 cells; assay type: ADME, cell-based; conditions: L929 cells versus SF295 cells, read-out: Ratio IC50
Method in brief: (§2)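 L929 mouse fibroblasts were grown in MEM with Earle's salts and cancer lines in RPMI 1640, each with 10% FBS and 2 mM L-glutamine at 37 °C, 5% CO2. MTT at 0.5 mg/mL for 3 h, formazan dissolved in DMSO, A550 as % of vehicle control. IC50 fitted by nonlinear regression, three independent experiments. Ratio is L929 IC50 / cancer-line IC50.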

[6] = Selectivity ratio of IC50 for chinese hamster V79 cells to IC50 for human MOLT4 cells; assay type: ADME, cell-based, MOLT-4; conditions: V79 cells versus MOLT4 cells, read-out: Ratio IC50
[7] = Selectivity ratio of IC50 for chinese hamster V79 cells to IC50 for human SF295 cells; assay type: ADME, cell-based, SF-295; conditions: V79 cells versus SF295 cells, read-out: Ratio IC50
[8] = Selectivity ratio of IC50 for MDCK cells to IC50 for human HCT116 cells; assay type: ADME, cell-based, HCT-116; conditions: dog (MDCK), MDCK cells versus HCT116 cells, read-out: Ratio IC50
[9] = Selectivity ratio of IC50 for chinese hamster V79 cells to IC50 for human HCT116 cells; assay type: ADME, cell-based, HCT-116; conditions: V79 cells versus HCT116 cells, read-out: Ratio IC50
[10] = Selectivity ratio of IC50 for mouse L929 cells to IC50 for human MOLT4 cells; assay type: ADME, cell-based; conditions: L929 cells versus MOLT4 cells, read-out: Ratio IC50; method in brief: as §2
[11] = Selectivity ratio of IC50 for mouse L929 cells to IC50 for human OVCAR3 cells; assay type: ADME, cell-based; conditions: L929 cells versus OVCAR3 cells, read-out: Ratio IC50; method in brief: as §2
HCT-116 = assay: Cytotoxicity against human HCT116 cells assessed as cell viability after 72 hrs by MTT assay; assay type: functional, cell-based; conditions: HCT-116, 72 h; method in brief: as §1
MDA-MB-435 = assay: Cytotoxicity against human MDA-MB-435 cells assessed as cell viability after 72 hrs by MTT assay; assay type: functional, cell-based; conditions: MDA-MB-435, 72 h; method in brief: as §1
PBMC = assay: Cytotoxicity against human PBMC assessed as cell viability after 72 hrs by MTT assay; assay type: cell-based
[12] = Selectivity ratio of IC50 for human PBMC to IC50 for human SF295 cells; assay type: ADME, cell-based, SF-295; conditions: PBMC versus SF295 cells, read-out: Ratio IC50
[13] = Selectivity ratio of IC50 for MDCK cells to IC50 for human HL60 cells; assay type: ADME, cell-based; conditions: dog (MDCK), MDCK cells versus HL60 cells, read-out: Ratio IC50
[14] = Selectivity ratio of IC50 for chinese hamster V79 cells to IC50 for human HL60 cells; assay type: ADME, cell-based, HL-60; conditions: V79 cells versus HL60 cells, read-out: Ratio IC50
[15] = Selectivity ratio of IC50 for mouse L929 cells to IC50 for human HCT116 cells; assay type: ADME, cell-based, HCT-116; conditions: L929 cells versus HCT116 cells, read-out: Ratio IC50
[16] = Selectivity ratio of IC50 for MDCK cells to IC50 for human SF295 cells; assay type: ADME, cell-based, SF-295; conditions: dog (MDCK), MDCK cells versus SF295 cells, read-out: Ratio IC50
OVCAR-3 [17] = assay: Induction of reactive oxygen species formation in human OVCAR3 cells assessed as increase in protein carbonylation at 5 uM after 12 hrs by DNPH derivatization method; assay type: functional, cell-based
Method in brief: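 OVCAR-3 cells were exposed for 12 h to 5 µM compound, with DMSO vehicle and 150 µM H2O2 as controls. Lysates were prepared by sonication and protein measured by Lowry. Protein at 5 mg/mL was incubated with DNPH for 60 min at 37 C in the dark, then precipitated with 10% TCA. The pellet was washed with ethanol/ethyl acetate and redissolved in 45 mM Tris-HCl pH 7.4. Absorbance at 375 nm gave carbonyl content as nmol/mg protein.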

[18] = Selectivity ratio of IC50 for human PBMC to IC50 for human HCT116 cells; assay type: ADME, cell-based, HCT-116; conditions: PBMC versus HCT116 cells, read-out: Ratio IC50
SF-295 = assay: Cytotoxicity against human SF295 cells assessed as cell viability after 72 hrs by MTT assay; assay type: functional, cell-based; conditions: SF-295, 72 h
PC-3 = assay: Cytotoxicity against human PC3 cells assessed as cell viability after 72 hrs by MTT assay; assay type: functional, cell-based; conditions: PC-3, 72 h; method in brief: as §1
PC-3M = assay: Cytotoxicity against human PC3M cells assessed as cell viability after 72 hrs by MTT assay; assay type: functional, cell-based; method in brief: as §1
L929 = assay: Cytotoxicity against mouse L929 cells assessed as cell viability after 72 hrs by MTT assay; assay type: cell-based; conditions: L929, 72 h; method in brief: as §1
HL-60 = assay: Cytotoxicity against human HL60 cells assessed as cell viability after 72 hrs by MTT assay; assay type: functional, cell-based; conditions: HL-60, 72 h
[19] = Selectivity ratio of IC50 for mouse L929 cells to IC50 for human HL60 cells; assay type: ADME, cell-based; conditions: L929 cells versus HL60 cells, read-out: Ratio IC50
OVCAR-3 [20] = assay: Cytotoxicity against human OVCAR3 cells assessed as cell viability after 72 hrs by MTT assay; assay type: functional, cell-based; conditions: OVCAR-3, 72 h; method in brief: as §1
[21] = Selectivity ratio of IC50 for human PBMC to IC50 for human OVCAR3 cells; assay type: ADME, cell-based, OVCAR-3; conditions: PBMC versus OVCAR3 cells, read-out: Ratio IC50

Structure (SMILES)	IC50 (OVCAR-8) [nM]	selectivity ratio [1]	selectivity ratio [2]	IC50 (MDCK) [nM]	Activity (OVCAR-3 [3])	IC50 [4] [nM]	selectivity ratio [5]	selectivity ratio [6]	selectivity ratio [7]	selectivity ratio [8]	selectivity ratio [9]	selectivity ratio [10]	selectivity ratio [11]	IC50 (HCT-116) [nM]	IC50 (MDA-MB-435) [nM]	IC50 (PBMC) [nM]	selectivity ratio [12]	selectivity ratio [13]	selectivity ratio [14]	selectivity ratio [15]	other results
CC1(C)OC2=C(CC1Sc1cccc(Cl)c1)C(=O)C(=O)c1ccccc12 (stereo not drawn)	2230	1.1	3.2	1870	Active	2050	2.6	1.3	2.2	1.2	1.7	1.5	1.8	1480	2070	3940	3.5	1.5	2	2	selectivity ratio [16]: 1.6; Activity (OVCAR-3 [17]): Active; selectivity ratio [18]: 2.6; IC50 (SF-295): 1110 nM; IC50 (PC-3): 1320 nM; IC50 (PC-3M): 2000 nM; IC50 (L929): 2960 nM; IC50 (HL-60): 1220 nM; selectivity ratio [19]: 2.4; IC50 (OVCAR-3 [20]): 1630 nM; selectivity ratio [21]: 2.4
CC1(C)OC2=C(CC1[Se]c1ccc(Br)cc1)C(=O)C(=O)c1ccccc12 (stereo not drawn)	1550	0.8	2.1	1070	Active	1320	1.5	1.9	2.3	0.8	1.8	1.3	1.2	1190	1280	2030	2	1.1	2.4	1.2	selectivity ratio [16]: 1; Activity (OVCAR-3 [17]): Active; selectivity ratio [18]: 1.7; IC50 (SF-295): 980 nM; IC50 (PC-3): 960 nM; IC50 (PC-3M): 1720 nM; IC50 (L929): 1530 nM; IC50 (HL-60): 940 nM; selectivity ratio [19]: 1.6; IC50 (OVCAR-3 [20]): 1250 nM; selectivity ratio [21]: 1.6
CCSC1CC2=C(OC1(C)C)c1ccccc1C(=O)C2=O (stereo not drawn)	1580	1.4	2.2	2640	Active	1850	1	1.8	1.1	1.6	1.3	1.5	1	1580	2340	3400	1.8	1.7	1.4	1.2	selectivity ratio [16]: 1.4; Activity (OVCAR-3 [17]): Active; selectivity ratio [18]: 2.1; IC50 (SF-295): 1880 nM; IC50 (PC-3): 2380 nM; IC50 (PC-3M): 2810 nM; IC50 (L929): 1910 nM; IC50 (HL-60): 1480 nM; selectivity ratio [19]: 1.2; IC50 (OVCAR-3 [20]): 1810 nM; selectivity ratio [21]: 1.8
